Experimental data collected from several papers.
Compare with care: the assays were run in different laboratories.
Target: Dual specificity protein kinase CLK4 (CLK4, Homo sapiens, UniProt Q9HAZ1)

| SMILES | observed | mode | technique | concentration | measurement | result |
| --- | --- | --- | --- | --- | --- | --- |
| COc1cccc(CNC(=O)c2nc3scc(COCc4ccc(C(=O)O)cc4)c3c(=O)[nH]2)c1 | cell-free assay |  | competition with immobilised ligand | 1 µM | remaining binding | 94.4% |
| CC(C)(O)[C@H]1CC[C@H](Nc2ccc3ncc(-c4cccc(C(F)(F)F)c4)n3n2)CC1 | enzyme activity | inhibitor |  | 1 µM | remaining activity | 21.3% |
| C[C@@H]1CN(c2cc(-c3nn(C)c4ccc(OC5(C)CC5)cc34)ncn2)C[C@H](C)O1 | cell-free assay |  | competition with immobilised ligand | 1 µM | remaining binding | 100% |
| CCN1/C(=C/C(C)=O)Sc2ccc(OC)cc21 | cell-free assay |  |  | 0.5 µM | remaining signal | 18.5% |
| COc1cc(Cl)c(C(=O)N[C@@H](CN[C@H]2CC[C@@H](N)CC2)Cc2ccc(C#N)cc2)cc1-c1ccc(CN[C@H](C)c2ccc(C)cc2)o1 | enzyme activity | inhibitor |  | 1 µM | remaining activity | 103% |
| FC(F)(F)c1ccc2c(c1)nc(-c1cccnc1)n2C1CC1 | cell-free assay |  | competition with immobilised ligand | 1 µM | remaining binding | 100% |
| Oc1ccc(-c2nc(-c3ccncc3)c(-c3ccc(F)cc3)[nH]2)cc1 | cell-free assay |  |  | 0.5 µM | remaining signal | 106% |
| Cc1ccc(NC(=O)c2ccc(C)c(C(F)(F)F)c2)cc1C#Cc1nn(C2CCC(O)CC2)c2ncnc(N)c12 (stereo not drawn) | cell-free assay |  |  | 10 µM | remaining signal | 58% |
| CC(=O)Nc1c(C(C)=O)c(=O)n(C)c2nc(-c3ccc(Cl)cc3Cl)c(-c3ccc(Cl)cc3)cc12 | cell-free assay |  | competition with immobilised ligand | 1 µM | remaining binding | 100% |
| COc1cc(-c2cc(-c3ccc(N4CCNCC4)cc3)cnc2C)cc(OC)c1OC | enzyme activity | inhibitor |  | 1 µM | inhibition | 7% |
| Cn1cnc(Br)c1C1=CN(c2ncnc3[nH]cnc23)CCS1 | enzyme activity | inhibitor | radiometric | 2 µM | inhibition | 98.8% |
| Cc1cnc(NC2CCOCC2)nc1-n1cnc(C(=O)NC(CN)c2cc(F)cc(Cl)c2)c1 (stereo not drawn) | enzyme activity | inhibitor | radiometric | 1 µM | remaining activity | 63% |
| Cc1ccc(NC(=O)c2ccc(CN3CCN(C)CC3)cc2)cc1Nc1nc(-c2cccnc2)cs1 | cell-free assay |  |  | 0.5 µM | remaining signal | 93.3% |
| CN(c1ccnc(CNc2nc(Nc3ccc4c(c3)CC(=O)N4)ncc2C(F)(F)F)n1)S(C)(=O)=O | binding |  | competition with immobilised ligand | 1 µM | remaining binding | 1.4% |
| Cc1sc(C(=O)NC2COC2)cc1-n1cc(NC(=O)Nc2c(F)cccc2Cl)cn1 | enzyme activity | inhibitor |  | 10 µM | remaining activity | 102% |
| Cc1ccc(C(=O)Nc2ccc(CN3CCN(C)CC3)c(C(F)(F)F)c2)cc1C#Cc1cnc2cccnn12 | enzyme activity | inhibitor |  | 23.5 nM | remaining activity | 54% |
| N#CCCc1ccc2c(c1)-c1[nH]c3ccc([N+](=O)[O-])cc3c1CC(=O)N2 | cell-free assay |  |  | 0.5 µM | remaining signal | 77.1% |
| Cn1cncc1C1=CN(c2ncnc3[nH]cnc23)CCS1 | enzyme activity | inhibitor | radiometric | 2 µM | inhibition | 84.7% |
| CS(=O)(=O)Nc1cccc(-c2csc(NC(=O)CSc3nc4nccnc4c(=O)n3CCc3ccccc3)n2)c1 | enzyme activity | inhibitor |  | 10 µM | inhibition | 14% |
| O=C(NC[C@@H]1[C@H]2CN(C(=O)OCc3cc(C(F)(F)F)cc(C(F)(F)F)c3)C[C@@H]12)c1ccc2[nH]nnc2c1 | cell-free assay |  | competition with immobilised ligand | 1 µM | remaining binding | 98% |
| CC(C)(C)c1nc(-c2cccc(NS(=O)(=O)c3c(F)cccc3F)c2F)c(-c2ccnc(N)n2)s1 | enzyme activity | inhibitor | radiometric | 1 µM | remaining activity | 74% |
